The source made the active and inactive calls.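 Rule for the calls, unless noted: active = NADPH fluorescence slope more negative than the mean of all samples by about 3 SD, 99.7% confidence; inactive = the rest.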
Columns and labels:
[1] = inhibitors of TNFa-induced NFkB p65 translocation, primary screen, imaging, HUVEC, MLSMR starter and 10KST1 sets (AID 438;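 active = inhibition above 20% together with a positive visual image hit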;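 note: compound added about 3h40 before a 20 min TNFalpha stimulation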;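 for inhibition: signal is the nuclear over cytoplasmic p65 intensity ratio per well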); conditions: HUVEC TNFa-induced p65 nuclear translocation; cell count: measured here: nuclei count (cytotoxicity indicator), at 2.08 µM; inhibition: at 2 µM, stronger effect = higher value, 0% TNFa-plus-vehicle, 100% no-TNFa wells
[2] = reduction of polyQ htt aggregates in cells – imaging, exon1htt(103Q)mCFP cells, high-content imaging, primary screen (AID 483;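 active = visual image review flags a hit and inhibition of aggregation exceeds 20%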;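 note: compound exposure lasted 3 days before fixation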;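 for nuclei count: percent of the per-plate median nuclei count of sample wells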); conditions: exon1htt(103Q)mCFP cell line, aggregate imaging, at 2 µM; inhibition of aggregation: stronger effect = higher value; nuclei count: measured here: cell count, toxicity
[3] = endothelial E-selectin expression blockers – imaging, HUVEC, immunofluorescence, MLSMR starter and 10KST1 sets, primary screen (AID 487;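 active = visually confirmed hit in the image check and inhibition above 20%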;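 for inhibition: signal is fraction of cell area covered by stained E-selectin grains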;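 for nuclei count: 100% = median nuclei count of all wells on the same plate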); conditions: HUVEC TNFalpha-induced E-selectin immunofluorescence imaging, at 2 µM; inhibition: stronger effect = higher value; nuclei count: measured here: cell number, toxicity
[4] = target: Voltage-gated potassium channel subunit beta-2 (Rattus norvegicus) (UniProt P62483); experiment: inhibitors of rat Kvbeta2 reductase activity – biochemical, NADPH fluorescence, primary screen (AID 622;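 active = fluorescence slope higher than the sample average by over 3 SD, cut at about -0.22 in these data, passing the limit was not always enough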;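 note: slope of raw intensity against log time taken from 70 to 1610 s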); conditions: recombinant KvBeta, 4-cyanobenzaldehyde reduction, at 10 µM, stronger effect = higher value
Sequence of Voltage-gated potassium channel subunit beta-2 (Rattus norvegicus) (P62483 whole entry, looked up): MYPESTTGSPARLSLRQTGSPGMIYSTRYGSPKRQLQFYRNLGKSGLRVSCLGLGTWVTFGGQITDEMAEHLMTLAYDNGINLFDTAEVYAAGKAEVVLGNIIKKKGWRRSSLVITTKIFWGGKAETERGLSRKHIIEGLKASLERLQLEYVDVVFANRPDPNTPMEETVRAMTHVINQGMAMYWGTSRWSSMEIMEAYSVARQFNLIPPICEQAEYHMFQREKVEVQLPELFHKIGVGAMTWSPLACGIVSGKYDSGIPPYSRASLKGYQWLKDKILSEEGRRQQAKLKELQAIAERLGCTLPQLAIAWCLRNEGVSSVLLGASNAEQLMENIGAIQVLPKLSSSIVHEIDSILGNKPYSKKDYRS

[5] = target: Voltage-gated potassium channel subunit beta-2 (Rattus norvegicus) (UniProt P62483); experiment: enhancers of rat Kvbeta2 NADPH turnover – biochemical, NADPH fluorescence, primary screen (AID 623); conditions: Recombinant KvBeta, NADPH fluorescence decrease slope, 10 min; at 10 µM; stronger effect = lower value;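 note: fluorescence intensity change per second fitted from 20 to 320 s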
[6] = target: Muscarinic acetylcholine receptor M4 (Homo sapiens) (UniProt P08173); experiment: M4-linked GIRK flux change, two-sided – cell-based, HEK293 M4/GIRK, thallium flux, BTC-AM, M4 allosteric agonist project, primary screen (AID 625;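 active = fluorescence slope after compound addition differing from the mean of all tested samples at 99.7% confidence, mostly higher but some lower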;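 note: thallium influx through GIRK channels coupled to M4 in HEK293 cells with BTC-AM dye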); conditions: at 10 µM, actives lie on both sides
Sequence of Muscarinic acetylcholine receptor M4 (Homo sapiens) (P08173 whole entry, looked up): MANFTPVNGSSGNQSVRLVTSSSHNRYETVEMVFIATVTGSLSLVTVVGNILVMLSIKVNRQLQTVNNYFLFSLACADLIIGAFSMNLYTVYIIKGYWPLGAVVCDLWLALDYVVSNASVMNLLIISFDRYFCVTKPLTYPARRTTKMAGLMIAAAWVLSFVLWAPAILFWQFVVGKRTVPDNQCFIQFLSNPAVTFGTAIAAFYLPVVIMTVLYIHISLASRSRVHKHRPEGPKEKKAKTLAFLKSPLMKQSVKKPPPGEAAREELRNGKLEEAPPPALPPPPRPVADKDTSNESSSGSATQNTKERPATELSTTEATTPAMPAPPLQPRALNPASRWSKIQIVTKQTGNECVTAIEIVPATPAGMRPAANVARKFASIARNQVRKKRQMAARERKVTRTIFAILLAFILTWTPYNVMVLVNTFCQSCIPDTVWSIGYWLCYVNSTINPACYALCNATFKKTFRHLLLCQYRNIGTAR
In short: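 Material: M4/GIRK1/GIRK2 stable HEK293 cell line. Medium: pH 7.3 thallium assay buffer. Dosing: single compound concentration, 10 µM final. Schedule: 1 h dye loading, 2 min kinetic read. Measured by: kinetic fluorescence with BTC-AM dye. Read-out: post-addition slope, 15–24 s, of baseline-normalized fluorescence. Benchmarks: carbachol and DMSO controls.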

[7] = blockers of RIG-like receptor reporter activation – cell-based, Sendai virus stimulus, luciferase, 10K MLSCN set, TLR/RLR signaling modifier project, primary screen (AID 602276;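 active = inhibition at or above 50% at 10 µM; inactive = inhibition below 50%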;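 note: firefly luciferase from ISG56 promoter only with Renilla not read in this screen; 0% = Sendai virus plus DMSO and 100% = medium plus DMSO without virus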); conditions: HEK293 RL24 IRF3 luciferase reporter, at 10 µM, stronger effect = higher value
[8] = TLR3 IRF3 reporter activation blockers – cell-based, poly I:C stimulus, luciferase, 10K MLSCN set, primary screen (AID 602277;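 active = inhibition of the reporter signal at or above 50%; inactive = inhibition below 50%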); conditions: HEK293-TLR3 RL24 IRF3 luciferase reporter, at 10 µM, stronger effect = higher value

| SMILES | cell count [1] | inhibition [1] | inhibition of aggregation [2] | nuclei count [2] | inhibition [3] | nuclei count [3] | fluorescence slope [4] | NADPH fluorescence slope [5] | fluorescence slope [6] | inhibition [7] | inhibition [8] |
| --- | --- | --- | --- | --- | --- | --- | --- | --- | --- | --- | --- |
| Cc1cc2c(cc(C(=O)NCc3cccnc3)n2Cc2ccc(Cl)cc2)o1 | 672 | -16.6% (inactive) | -46.1% (inactive) | 127% | -91.9% (inactive) | 99.8% | -0.49 (inactive) | -2.7e-06 (inactive) | 0.00518 (inactive) | 12.1% (inactive) | 14.8% (inactive) |
| CC(CN1CCOCC1)(NS(=O)(=O)c1ccccc1)c1ccccc1 (configuration not stated) | 460 | -12% (inactive) | 10.4% (inactive) | 85.8% | 8% (inactive) | 111% | -0.576 (inactive) | -4.5e-06 (inactive) | 0.00534 (inactive) | 4.38% (inactive) | 7.26% (inactive) |
| Cc1cccc(N(C)C(=O)c2cc3cc4ccc(C)cc4nc3o2)c1 | 214 | -0.3% (inactive) | 11.5% (inactive) | 92.4% | -24.7% (inactive) | 109% | -0.396 (inactive) | -2.9e-05 (inactive) | 0.00523 (inactive) | 37.8% (inactive) | -34.7% (inactive) |
| CCn1c(=O)n(CC(=O)N(C)Cc2ccccc2)c(=O)c2ccccc21 | 684 | -16.4% (inactive) | 3.2% (inactive) | 120% | 65.6% (active) | 94.4% | -0.559 (inactive) | -2.3e-05 (inactive) | 0.00592 (inactive) | 11.1% (inactive) | 10.9% (inactive) |
| COc1ccc(N2CCN(C(c3cccc(OC)c3OC)c3nnnn3C3CCCC3)CC2)cc1 (configuration not stated) | 709 | 20% (inactive) | -7.2% (inactive) | 96.3% | 36.9% (inactive) | 76.2% | -0.508 (inactive) | 9.8e-05 (inactive) | 0.00439 (inactive) | -1.29% (inactive) | 21.9% (inactive) |
| CN(C)/C=c1\sc2c(C#N)cc(C(=O)c3ccc(Br)cc3)n2c1=O | 398 | 8.6% (inactive) | 5.6% (inactive) | 102% | 0.2% (inactive) | 102% | -0.439 (inactive) | -5.9e-05 (inactive) | -0.00984 (active) | -3.73% (inactive) | 19.1% (inactive) |
| CCOc1ccc(CCNC(=O)CCc2nc(-c3ccc(OC)cc3)no2)cc1OCC | 322 | -3.5% (inactive) | 1.2% (inactive) | 87.7% | -64.9% (inactive) | 146% | -0.529 (inactive) | 3.2e-05 (inactive) | 0.00633 (inactive) | 12.2% (inactive) | 12.3% (inactive) |

— PubChem BioAssay
